We go through 167 variants from the RNAGym collection of RNA variant scans (doi:10.1126/science.aae0568).

B1: tRNA (parent)
chain: GUUCCGUUGGCGUAAUGGUAACGCGUCUCCCUCCUAAGGAGAAGACUGCGGGUUCGAGUCCCGUACGGAACG

Variants at the floor of the assay were thinned out.

The variants in the data set derive from B1. Description: yeast fitness relative to wild type (ratio to wild type); higher = fitter; tRNA-Arg(CCU), competitive growth, 37 C, YPD. The procedure, abridged:
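A pool of Saccharomyces cerevisiae strains, each with a tRNA-Arg(CCU) gene variant at the native genomic locus, was competed in YPD at 37°C for 24 hours across six parallel replicates. The variants had been chemically synthesised at a 3% per-site mutation rate over 69 sites, and gene amplicons before and after competition were read by 100-nucleotide paired-end sequencing. Darwinian fitness relative to wild type rested on changes in genotype frequencies. Genotypes required ≥ 100 starting reads, and estimates < 0.5 were set to 0.5.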
U59C A65C: the yeast fitness was 0.837.
For the variant A57U A65U G68C A69G, the yeast fitness is no more than 0.5.
The result for A57C C60U reads 0.552; that for A57C C60G, 0.503; that for U59A G68U, 0.769.
With U59A G68A, the yeast fitness amounted to 0.791.
The result for G63C A65U A70U reads 0.558; that for C55G A69C, 0.593.
The result for A57G C61A reads 0.688.
Consider G63A G67C, for which the yeast fitness was determined as 0.707.
The result for A57C G68A reads 0.701.
As for A57C G68U, the figure is 0.696; as for G56C A69C, 0.818; as for C55G G63A, 0.622.
C55G G63C: the yeast fitness came out at 0.636.
As for C55U G56C, the figure is 0.593; as for C62A A70G, 0.674; as for U64A G68C, 0.709.
In the case of U64A G68U, the yeast fitness came to 0.728.
On to C61U G68A A70G, for which the yeast fitness came out at 0.648.
The result for A57U C62U C66U reads 0.613; that for G58A C61G, 0.668; that for A57U A70C, 0.7.
Regarding A57C G63C, the yeast fitness stood at 0.601.
As for G63C G67A, the figure is 0.692.
As for A57G G67A, the figure is 0.878; as for A57G G67U, 0.869; as for C55U C61G A65G G68A, 0.584.
As for A65C G67C, the figure is 0.782; as for G56C G63A, 0.571.
For the variant U59G C62U, the yeast fitness turned out to be 0.875.
As for A65C C66A, the figure is 0.808.
The result for A65C C66G reads 0.588; that for A65C C66U, 0.89; that for A57U A65U, 0.618.
As for G58C C66A, the figure is 0.717; as for G58C C66G, 0.711.
C61U G63C: the yeast fitness was found to be 0.565.
The result for C55G G68U reads 0.522.
As to C61A C62U, the yeast fitness was determined as 0.795.
Consider C61A C62A, for which the yeast fitness stood at 0.603.
As for G56A, the yeast fitness stood at 1.03.
The result for G56C reads 0.663.
For the variant G56U, the yeast fitness was found to be 0.85.
The result for G58C C62U reads 0.893.
For the variant G58A C62G, the yeast fitness is 1.14.
The result for G56A U59C reads 1.05; that for G56C A65U, 0.714.
G56C A65C: the yeast fitness stood at 0.754.
As for G56A A65G C66U G68A, the figure is 0.609; as for C60U G67A, 0.721; as for C55G A65G C66G, 0.567.
As for A65G C66G G68A, the figure is 0.575; as for A57C C62U G68C, 0.539.
As for G56C G67C, the figure is 0.696; as for C62U U64A, 0.735; as for U64C A65C, 0.891.
C60G C61A A69G: the yeast fitness stood at 0.586.
As for G58A U59A, the figure is 1.06.
As for G56A A65G C66U A69U, the figure is 0.573; as for C61G C62G A70C, 0.512; as for C60A C61A G63A, 0.605.
The result for U59A U64G reads 0.52; that for A57C A69C, 0.608; that for A57C A69G, 0.562.
Take G56A U59C A65C A70G: the yeast fitness came to 0.568.
The result for C55U A57U U64G reads 0.585; that for C60A C66U, 0.608.
The result for C60A C66G reads 0.773.
The result for U59C A69U reads 1.02; that for C61A G63C, 0.618.
For C60G G63A G67A, the yeast fitness is no more than 0.5.
Consider G56U A65G, for which the yeast fitness is 0.615.
Consider C60U C62G, for which the yeast fitness worked out at 0.688.
The result for C60U C62A reads no more than 0.5; that for A57C C62U, 0.565.
The result for G56C A57G reads 0.706.
Consider G56C A57C, for which the yeast fitness amounted to 0.529.
As for U59G G67A, the figure is 0.796; as for C62U C66U G67A, 0.52; as for C55A A57G U64A, no more than 0.5.
As for U59C C62U, the figure is 0.814; as for C55A A65U, 0.572.
The result for C66A reads 0.766.
Take G56A A69C: the yeast fitness came out at 1.04.
As for A57U U64A, the figure is 0.678; as for C55U G63A A69C, 0.537; as for C60A U64C, 0.718.
G56A G63A G67C: the yeast fitness stood at 0.543.
For the variant G63C G67C A70C, the yeast fitness amounted to 0.778.
The result for U64G A70U reads 0.787; that for G63A G67A A69G, no more than 0.5.
For the variant C55G U59A C62U, the yeast fitness was no more than 0.5.
The result for A57U C66U reads 0.583; that for C55G C62G, 0.602.
In the case of C55G C62A, the yeast fitness was determined as 0.619.
The result for C62G C66A reads no more than 0.5.
The result for C62G C66G reads 0.553; that for C61G C66U, 0.635; that for A57U G58C, 0.636.
The result for A65U G68A reads 0.729; that for G56A A70G, 0.886.
With G56A A70C, the yeast fitness amounted to 1.06.
As for G58C U59C A69U, the figure is 0.679; as for C62U G68C A69G, 0.567; as for C55U G68A, 0.765.
For C55U G68C, the yeast fitness came out at 0.702.
The result for C55U G68U reads 0.64; that for A57U G58A A65U, 0.621; that for G63U, 0.825.
The result for G63C reads 0.812; that for G63A, 0.853.
As for U59C A70U, the figure is 1.01; as for U59C A70C, 0.897.
G58A C60U: the yeast fitness is 0.688.
The result for U64A C66G reads 0.7; that for U64A C66U, 0.942; that for A57C A65G, 0.573.
The result for A57C A65U reads 0.606; that for C60U A70G, 0.786.
As for C61U U64A, the figure is 0.606; as for C61U U64C, 0.902.
A57U U59C: the yeast fitness is 0.569.
As for G56C A57U C60U, the figure is 0.698.
U64C G68A: the yeast fitness worked out at 0.979.
As for U64C G68C, the figure is 0.978.
As for C61U G67U, the yeast fitness is 0.86.
The result for C61U G67A reads 0.649.
Take G56C C61A G63U: the yeast fitness is 0.539.
As for C55U C60G, the figure is no more than 0.5.
As for G58C C61U, the figure is 0.887.
Consider C62U A65U G68C, for which the yeast fitness amounted to 0.602.
The result for C55G G56C reads no more than 0.5.
For A57U C61U, the yeast fitness was found to be 0.642.
As for G58A G67A, the figure is 0.851.
The result for C60U C66U reads 0.711; that for C61U A65G G68A, 0.705.
The result for G58A C60U A70G reads 0.702; that for G58A A69C, 0.955; that for G58A A69G, 1.15.
As to A57C U64C, the yeast fitness was determined as 0.564.
The result for A57G A65C reads 0.919; that for A65C G68A, 0.767.
The result for G63U U64A reads 0.676.
As for G56A C62G, the yeast fitness was 0.643.
As for G56A C62A, the figure is 0.697.
As for A57C C61U A65U, the figure is 0.563; as for G58A C60U C62A, 0.552.
For the variant C60A A70C, the yeast fitness turned out to be 0.621.
C60A A70G: the yeast fitness was 0.531.
As for C62G A65G A70U, the figure is no more than 0.5.
The result for C55G A70U reads 0.653; that for C55G A70C, 0.566; that for A57U A65U G68C, no more than 0.5.
As for C55A U59G A65C, the figure is no more than 0.5.
A57U C66U G68C A69U: the yeast fitness was no more than 0.5.
The result for A57G U59A U64G reads no more than 0.5.
Take U59G A65G: the yeast fitness worked out at 0.965.
As for U59G A65U, the figure is 0.917; as for C60G G68C, 0.603.
As for C55A C61A, the figure is 0.579; as for C60A A65U A70U, 0.53; as for G58A C61A C62G, 0.711.
The result for C61U A69U reads 1.02; that for A57G A70C, 0.859; that for C55A C62G G67A, no more than 0.5.
For the variant C62U A65U, the yeast fitness stood at 0.93.
